# Bioassay records: PubChem BioAssay, several laboratories
# FXIIa inh: inhibitors of human coagulation factor XIIa. P00748. purified FXIIa, Boc-QGR-AMC fluorogenic substrate, 2 h. inhibition, % at 5 µM. hit rate 0.3% among 220,000; in the data active = inhibition above about 40%
# Calpain2 inh: blocks pig calpain II enzyme activity; purified calpain II, fluorogenic peptide substrate, 30 min; inhibition, % at 16 µM; hit rate 0.37% among 220,000;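 active = inhibition above about 50%, limit read from the data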
# thrombin 1536: blocks human thrombin protease activity; AID 1046; P00734; inhibition, % at 5 µM; alpha-thrombin, Boc-VPR-AMC fluorogenic substrate cleavage; hit rate 0.26% among 220,000;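 active = inhibition at or above 40%; inactive = inhibition below 40%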
#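 Assay system: human alpha-thrombin enzyme. Reagent: Boc-VPR-AMC substrate, 15 µM final. Compound dosing: one concentration per compound, 5 µM, with 0.2% DMSO. Incubation: room-temperature reaction. Technique: AMC fluorescence, 355/460 nm. Measure: % inhibition relative to enzyme controls and enzyme-free blanks.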
# FXIa inh: inhibitors of human coagulation factor XIa | P03951 | purified FXIa, Boc-Glu-Ala-Arg-AMC fluorogenic substrate | inhibition, % at 5 µM | hit rate 0.14% among 220,000;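 active = inhibition of at least 40%; inactive = inhibition below 40%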;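 also: fluorescence of freed AMC excited at 355 nm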
# Target sequence (P03951 19-387 limits assumed): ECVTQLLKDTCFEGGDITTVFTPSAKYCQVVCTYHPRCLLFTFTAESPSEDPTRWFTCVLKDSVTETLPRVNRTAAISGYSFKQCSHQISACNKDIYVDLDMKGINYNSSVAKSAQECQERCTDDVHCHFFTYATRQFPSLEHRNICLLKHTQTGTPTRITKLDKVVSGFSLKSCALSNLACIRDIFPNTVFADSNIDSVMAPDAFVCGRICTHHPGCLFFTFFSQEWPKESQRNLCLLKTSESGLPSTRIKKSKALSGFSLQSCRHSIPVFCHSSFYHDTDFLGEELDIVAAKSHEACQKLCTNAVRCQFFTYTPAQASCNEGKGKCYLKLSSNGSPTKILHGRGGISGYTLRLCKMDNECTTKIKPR
# Target sequence (P03951 388-625 limits assumed): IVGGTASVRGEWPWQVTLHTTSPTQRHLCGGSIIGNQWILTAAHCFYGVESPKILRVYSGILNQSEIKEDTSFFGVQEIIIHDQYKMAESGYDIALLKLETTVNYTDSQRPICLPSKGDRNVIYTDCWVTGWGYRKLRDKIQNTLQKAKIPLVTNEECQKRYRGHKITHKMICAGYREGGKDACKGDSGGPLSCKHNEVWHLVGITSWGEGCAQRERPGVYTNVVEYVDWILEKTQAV
# KLK5 inh: inhibitors of human kallikrein 5; Q9Y337; recombinant hK5, fluorogenic AMC substrate cleavage; inhibition, % at 5 µM; hit rate 0.59% among 210,000; AID 873;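 active = inhibition of 40% or more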
# Numbers stand for hits; . = inactive; / = no result given. Shown are actives, neighbours in structure and some others; about 1.4% of the full set was active somewhere.
SMILES,FXIIa inh,Calpain2 inh,thrombin 1536,FXIa inh,KLK5 inh
CCC(Sc1nc2ccccc2s1)C(=O)Nc1cc(C)on1 (stereo unspecified),.,.,.,.,.
Cc1oc(C(C)(C)C)cc1C(=O)Nc1ccc2c(c1)OCCO2,.,.,.,.,40
O=C(Nc1nc(-c2ccccc2)cs1)c1cccs1,.,.,.,.,.
CCc1cc2c(=O)n(Cc3ccccc3)c(SC3CCOC3=O)nc2s1 (stereo unspecified),.,54,.,.,/
C=C(C)CSc1nnc(-c2ccc(OC)cc2)n1N,.,.,.,.,45
O=C(Cn1c(/C=C/c2ccccc2)nc2ccccc21)Nc1ccc(F)cc1,40,.,.,.,.
Cc1cccc(NC(=O)CSc2nnc(-c3ccncc3)n2C)c1,.,.,.,.,.
CCc1nc(Nc2ccccc2)c2oc3ccccc3c2n1,.,.,.,.,.
CCOC(=O)C1CCCN(C(=O)c2cc3ncc(Br)cn3n2)C1 (stereo unspecified),.,.,.,.,48
O=C(CC1Oc2ccccc2NC1=O)NCCCN1CCCC1=O (stereo unspecified),.,.,.,.,53.3
O=C(Nc1cccc2ccccc12)/C(=C/c1ccc([N+](=O)[O-])cc1)NC(=O)c1ccccc1,.,.,.,.,.
CCC(CC)C(=O)OCC(=O)Nc1cccc([N+](=O)[O-])c1,.,.,.,.,.
O=S(=O)([N-]c1nc2ccccc2nc1-n1cc[n+](Cc2ccccc2)c1)c1ccc(Cl)cc1,58,.,.,60,.
COc1cc(Cl)c(C)cc1NC(=O)CNC(C)c1ccccc1OC (stereo unspecified),.,90,.,.,.
CCOc1ccc(N2C(=O)CN(O)C=C3N=c4ccccc4=C32)cc1,.,.,.,.,.
COc1ccc(NC(=O)CCSCCc2ccccn2)cc1OC,.,.,.,.,.
O=C(NCc1ccccc1)c1sc(=S)n2c1[nH]c(=O)c1ccccc12,.,.,.,.,43
Cc1cc(C)cc(NC(=O)C(=O)NCCc2c[nH]c3ccccc23)c1,.,65,.,.,.
CCCCNC(=O)CC(NS(=O)(=O)c1ccc(C)cc1)c1ccco1 (stereo unspecified),.,.,.,.,.
O=C1c2cccc3cccc(c23)C(=O)N1CCN1CCN(C(=S)Nc2ccc(Cl)cc2)CC1,.,54,.,.,.
Nn1c(Cc2cccc3ccccc23)nnc1SCc1c(Cl)cccc1Cl,.,.,.,.,.
CC(C)c1ccc(NC(=O)COc2ccc(F)cc2C(=O)c2cnn(-c3ccccc3)c2)cc1,.,.,.,.,.
Cc1onc(-c2c(Cl)cccc2Cl)c1-c1nnc(-c2ccc(Cl)cc2)o1,.,.,.,.,.
COc1ccc(Cl)cc1NC(=O)Nn1cnnc1,.,.,.,.,.
COC(=O)c1ccc(Nc2nc(C)cc(=O)[nH]2)cc1,41.5,.,.,.,.
SMILES,FXIIa inh,Calpain2 inh,thrombin 1536,FXIa inh,KLK5 inh
CCCOc1ccc(/C(O)=C2/C(=O)C(=O)N(CCCn3ccnc3)C2c2cccnc2)cc1 (stereo unspecified),.,.,.,.,.
COC(=O)c1ccccc1NC(=O)C1CC(=O)N(c2ccc(F)cc2)C1 (stereo unspecified),.,.,50.3,.,88.5
CN(C)S(=O)(=O)c1cccc(N2C(=O)CC3(CCCCC3)CC2=O)c1,.,.,.,.,/
CCS(=O)(=O)c1ccc(O)c(NC(=O)Nc2ccccc2OC)c1,.,.,.,.,.
Cc1ccc(C(=O)NCCCNc2ccccc2[N+](=O)[O-])cc1,.,51,.,.,.
O=C(c1ccc(Br)o1)N1CCN(c2ccc(F)cc2)CC1,.,.,.,.,.
NNC(=O)CN1C(=O)Nc2ccc(Br)cc2C1c1ccccc1 (stereo unspecified),.,.,55,.,42
CCC(C(=O)OCC(=O)Nc1ccc(Cl)c(S(=O)(=O)N(C)C)c1)c1ccccc1 (stereo unspecified),.,59,.,.,.
CC(C)NC(=S)N/N=C/C1=CCC2CC1C2(C)C (stereo unspecified),.,51.2,.,.,.
CCOc1cc(NC(=O)c2cccs2)c(OCC)cc1NC(=O)CCC(=O)NCC1CCCO1 (stereo unspecified),.,.,.,.,.
COc1ccc(-c2cc(C(=O)N3CC4(C)CC3CC(C)(C)C4)no2)cc1 (stereo unspecified),.,.,.,.,.
CC(C)(C)OC(=O)NCCCC[C@H](NC(=O)c1nc[nH]c1C(=O)N[C@@H](CCCCNC(=O)OC(C)(C)C)C(=O)OC(C)(C)C)C(=O)OC(C)(C)C,.,.,.,.,.
CSCC[C@@H](C(=O)O)N1Cc2ccccc2C1=O,.,.,.,.,.
Cn1cc(CN2CCC[C@H]2CO)c(-c2cccc(Cl)c2)n1,.,.,.,.,.
CCOC(=O)CSc1snnc1-c1ccccc1,58,.,.,.,.
CCOC(=O)CSc1nnc(-c2ccccc2)o1,.,.,.,44,.
CC1(C(=O)O)CCC(C(=O)N2CCCCC2)C1(C)C (stereo unspecified),.,.,.,.,.
CN(Cc1ccccc1)C(=O)CSc1nc2cc(C(=O)N3CCC(C(N)=O)CC3)ccc2c(=O)n1-c1ccccc1,.,.,.,.,.
CS(=O)(=O)N1CCN(C(=O)c2ccccc2F)CC1,.,.,.,.,116
CCOC(=O)C1CCCN(C(=O)c2cc3nc(-c4cccc(OC)c4)cc(C(F)(F)F)n3n2)C1 (stereo unspecified),.,.,.,.,54
O=C(O)c1ccc(Nc2ncc([N+](=O)[O-])cc2[N+](=O)[O-])cc1,.,.,.,.,.
CCOC(=O)c1c(N)sn(-c2ccccc2)c1=S,.,.,.,.,.
Cc1ccccc1NC(=S)NCCc1c[nH]c2ccccc12,.,.,.,.,.
Cc1ccc(C2=NN(S(=O)(=O)c3ccccc3)C(c3ccccc3O)C2)cc1 (stereo unspecified),103,.,.,.,.
Cc1oc(C(C)(C)C)cc1C(=O)Nc1ccc2c(c1)OCO2,.,.,.,.,.
SMILES,FXIIa inh,Calpain2 inh,thrombin 1536,FXIa inh,KLK5 inh
Nn1c(Cc2cccc3ccccc23)nnc1SCc1ccc(Cl)c(Cl)c1,.,55,.,.,.
COC(=O)CCSCC(=O)Nc1ccc(S(=O)(=O)N2CCOCC2)cc1OC,.,.,.,.,.
CC(=O)N/C(=C\c1ccccc1)C(=O)OCC(=O)N(C)C1CCCCC1,.,.,.,.,44
COc1ccc(C(=O)Nn2cnc3scc(-c4cccs4)c3c2=O)c(O)c1,.,.,.,.,.
Cc1cc(NC(=O)CCN2C(=O)/C(=C\c3ccccc3)SC2=S)no1,.,.,.,.,.
COC(=O)c1ccccc1NC(=O)C1CC(=O)N(C2CCCCC2)C1 (stereo unspecified),.,.,.,.,63.5
CCCCSc1nnc(-c2ccc(C)cc2)c2ccccc12,.,52,.,.,.
COc1ccc(C(=O)Oc2c(C)occc2=O)cc1OC,.,.,.,.,.
O=C(COC(=O)c1ccccc1Br)Nc1ccc(F)cc1,41.3,.,.,.,.
O=C(O)[C@@H](c1ccccc1)N1Cc2ccccc2C1=O,.,.,.,.,48.6
COc1ccccc1N(CCN1C(=O)c2cccc3cccc(c23)C1=O)C(=O)c1ccncc1,/,.,.,.,.
